Results: ChEMBL document CHEMBL3091309, “A CD4 mimic as an HIV entry inhibitor: pharmacokinetics” (Bioorg Med Chem, 2013)

How the values were obtained:
[1] = Half life in rhesus monkey at 13.4 mg/kg, iv by HPLC analysis; type: ADME, organism-based, Macaca mulatta; design: dose 13.4 mg/kg, route intravenous; details: in vivo
In short: (§1)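 Dosed by cephalic vein injection in 30 mL 0.1 M sodium phosphate buffer with NaCl, pH 7.4. Blood (3.0 mL) was drawn at 0, 0.5, 1, 2, 4 and 24 h. Plasma was separated and stored at -80°C, then MeOH-extracted. Supernatant was spiked with phenol internal standard (final 150 µg/mL) and filtered for HPLC, quantified against a peak-area-ratio calibration curve.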

[2] = Volume of distribution in rhesus monkey at 13.4 mg/kg, iv after 24 hrs by HPLC analysis; type: ADME, organism-based, Macaca mulatta; design: dose 13.4 mg/kg, route intravenous; details: in vivo; in short: as §1
[3] = Initial plasma concentration in rhesus monkey at 13.4 mg/kg, iv; type: ADME, organism-based, Macaca mulatta; design: dose 13.4 mg/kg, route intravenous; in short: as §1
[4] = Initial plasma concentration in Jcl:Sprague-Dawley rat at 14 mg/kg, iv by HPLC analysis; type: ADME, organism-based; design: dose 14 mg/kg, route intravenous
In short: (§2)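 Jcl:SD rats (6 weeks old) dosed iv via tail vein with 2.5 mg 2-HCl in 1.0 mL saline. Plasma sampled from 15 to 240 min and assayed by HPLC with phenol internal standard. Parameters derived from the plasma concentration–time course.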

Rattus norvegicus [5] = test: Volume of distribution in Jcl:Sprague-Dawley rat at 14 mg/kg, iv by HPLC analysis; type: ADME, organism-based; design: dose 14 mg/kg, route intravenous; details: in vivo; in short: as §2
[6] = Half life in Jcl:Sprague-Dawley rat at 2.5 mg, iv by HPLC analysis; details: in vivo
[7] = Adsorption in rhesus monkey blood cells assessed as YYA-021 level at 1 mg/ml after 2 hrs by HPLC analysis; type: ADME, cell-based, Macaca mulatta
In short: (§3)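 Macaque whole blood (1.0 mL) spiked with 2-HCl in saline (5 mg/mL stock, 0.25 mL), incubated 37°C for 0, 1 or 2 h. Plasma and blood cells separated by centrifugation; cells brought to 1.0 mL with PBS, and an aliquot sonicated. In the re-addition arm, plasma was added to 1 h cells and incubated 1 h more. MeOH-extracted supernatants, phenol internal standard 600 µg/mL final, analyzed by HPLC.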

[8] = Adsorption in rhesus monkey blood cells assessed as YYA-021 level at 1 mg/ml after 1 hr followed by plasma addition by HPLC analysis; type: ADME, cell-based, Macaca mulatta; in short: as §3
Plasma [9] = test: Adsorption in rhesus monkey plasma assessed as YYA-021 level at 1 mg/ml preincubated for 1 hr followed by plasma addition measured after 1 hr by HPLC analysis; type: ADME, cell-free, Macaca mulatta; in short: as §3
Plasma [10] = test: Adsorption in rhesus monkey plasma assessed as YYA-021 level at 1 mg/ml after 1 hr followed by plasma addition by HPLC analysis; type: ADME, cell-free, Macaca mulatta; in short: as §3
[11] = Adsorption in rhesus monkey blood cells assessed as YYA-021 level at 1 mg/ml after 1 hr by HPLC analysis; type: ADME, cell-based, Macaca mulatta; in short: as §3
Plasma [12] = test: Adsorption in rhesus monkey plasma assessed as YYA-021 level at 1 mg/ml after 1 hr by HPLC analysis; type: ADME, cell-free, Macaca mulatta; in short: as §3
[13] = Adsorption in rhesus monkey blood cells assessed as YYA-021 level at 1 mg/ml measured immediately by HPLC analysis; type: ADME, cell-based, Macaca mulatta; in short: as §3
Plasma [14] = test: Plasma concentration in rhesus monkey at 13.4 mg/kg, iv measured immediately by HPLC analysis; type: ADME, organism-based, Macaca mulatta; design: dose 13.4 mg/kg, route intravenous; details: in vivo
In short: (§4)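 Macaque given 70.6 mg 2-HCl in 30 mL 0.1 M sodium phosphate buffer with NaCl, pH 7.4, by cephalic vein injection. Blood (3.0 mL) taken at 0, 0.5, 1, 2, 4 and 24 h, and plasma stored at -80°C. Plasma extracted with MeOH and spiked with phenol (150 µg/mL final). Quantified by HPLC on a 20–35% CH3CN (0.1% TFA) gradient over 30 min.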

Plasma [15] = test: Adsorption in rhesus monkey plasma at 1 mg/ml preincubated for 1 hr followed by plasma addition measured after 1 hr by HPLC analysis; type: ADME, cell-free, Macaca mulatta; in short: as §3
Rattus norvegicus [16] = test: Toxicity in iv dosed Jcl:Sprague-Dawley rat assessed as renal and hepatic dysfunction; type: organism-based; details: in vivo
[17] = Adsorption in rhesus monkey blood cells at 1 mg/ml after 2 hrs by HPLC analysis; type: ADME, cell-based, Macaca mulatta; in short: as §3
Plasma [18] = test: Adsorption in rhesus monkey plasma at 1 mg/ml after 2 hrs by HPLC analysis; type: ADME, cell-free, Macaca mulatta; in short: as §3
[19] = Adsorption in rhesus monkey blood cells at 1 mg/ml after 1 hr followed by plasma addition by HPLC analysis; type: ADME, cell-based, Macaca mulatta; in short: as §3
Plasma [20] = test: Adsorption in rhesus monkey plasma at 1 mg/ml after 1 hr followed by plasma addition by HPLC analysis; type: ADME, cell-free, Macaca mulatta; in short: as §3
[21] = Adsorption in rhesus monkey blood cells at 1 mg/ml after 1 hr by HPLC analysis; type: ADME, cell-based, Macaca mulatta; in short: as §3
Plasma [22] = test: Adsorption in rhesus monkey plasma at 1 mg/ml after 1 hr by HPLC analysis; type: ADME, cell-free, Macaca mulatta; in short: as §3
[23] = Adsorption in rhesus monkey blood cells at 1 mg/ml measured immediately by HPLC analysis; type: ADME, cell-based, Macaca mulatta; in short: as §3
Plasma [24] = test: Adsorption in rhesus monkey plasma at 1 mg/ml measured immediately by HPLC analysis; type: ADME, cell-free, Macaca mulatta; in short: as §3
[25] = Plasma concentration in rhesus monkey at 13.4 mg/kg, iv after 24 hrs by HPLC analysis; type: ADME, organism-based, Macaca mulatta; design: dose 13.4 mg/kg, route intravenous; in short: as §4
[26] = Plasma concentration in rhesus monkey at 13.4 mg/kg, iv after 4 hrs by HPLC analysis; type: ADME, organism-based, Macaca mulatta; design: dose 13.4 mg/kg, route intravenous; in short: as §4
[27] = Plasma concentration in rhesus monkey at 13.4 mg/kg, iv after 1 hr by HPLC analysis; type: ADME, organism-based, Macaca mulatta; design: dose 13.4 mg/kg, route intravenous; in short: as §4
[28] = Plasma concentration in rhesus monkey at 13.4 mg/kg, iv after 2 hrs by HPLC analysis; type: ADME, organism-based, Macaca mulatta; design: dose 13.4 mg/kg, route intravenous; in short: as §4
[29] = Plasma concentration in rhesus monkey at 13.4 mg/kg, iv after 0.5 hrs by HPLC analysis; type: ADME, organism-based, Macaca mulatta; design: dose 13.4 mg/kg, route intravenous; in short: as §4
Rhesus monkey [30] = test: Toxicity in iv dosed rhesus monkey; type: organism-based, Macaca mulatta; details: in vivo
Rhesus monkey [31] = test: Toxicity in rhesus monkey assessed as prolonged PR interval in bradycardia at 70.6 mg, iv; type: organism-based, Macaca mulatta; details: in vivo
Rhesus monkey [32] = test: Toxicity in rhesus monkey assessed as prolonged PR interval in electrocardiogram at 70.6 mg, iv; type: organism-based, Macaca mulatta; details: in vivo
Rhesus monkey [33] = test: Toxicity in rhesus monkey assessed as mydriasis at 70.6 mg, iv; type: organism-based, Macaca mulatta; details: in vivo
[34] = Plasma concentration in Jcl:Sprague-Dawley rat at 14 mg/kg, iv after 240 mins by HPLC analysis; type: ADME, organism-based; design: dose 14 mg/kg, route intravenous
In short: (§5)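 6-week-old Jcl:SD rats given 2.5 mg 2-HCl in 1.0 mL saline by tail-vein injection. Tail-vein blood drawn at 15, 30, 45, 60, 120 and 240 min and centrifuged to plasma. Plasma stored at -80°C, mixed with phenol internal standard (62.5 µg/mL final), filtered and quantified by HPLC. Standard curve from peak-area ratio to phenol.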

Plasma [35] = test: Adsorption in rhesus monkey plasma assessed as YYA-021 level at 1 mg/ml measured immediately by HPLC analysis; type: ADME, cell-free, Macaca mulatta; in short: as §3
[36] = Plasma concentration in Jcl:Sprague-Dawley rat at 14 mg/kg, iv after 45 mins by HPLC analysis; type: ADME, organism-based; design: dose 14 mg/kg, route intravenous; in short: as §5
[37] = Plasma concentration in Jcl:Sprague-Dawley rat at 14 mg/kg, iv after 60 mins by HPLC analysis; type: ADME, organism-based; design: dose 14 mg/kg, route intravenous; in short: as §5
[38] = Plasma concentration in Jcl:Sprague-Dawley rat at 14 mg/kg, iv after 30 mins by HPLC analysis; type: ADME, organism-based; design: dose 14 mg/kg, route intravenous; in short: as §5
[39] = Plasma concentration in Jcl:Sprague-Dawley rat at 14 mg/kg, iv after 15 mins by HPLC analysis; type: ADME, organism-based; design: dose 14 mg/kg, route intravenous; in short: as §5
Rattus norvegicus [40] = test: Toxicity in Jcl:Sprague-Dawley rat assessed as change in body weight at 5 mg/kg, iv after 2 weeks relative to control; type: organism-based; design: dose 5 mg/kg, route intravenous; details: in vivo, 336 h

SMILES: Cc1ccc(NC(=O)C(=O)NC2CC(C)(C)NC(C)(C)C2)cc1
- half-life [1]: 98.4 min
- Vd [2]: 47.1 L
- C0 [3]: 1500 ng/mL
- C0 [4]: 17300 ng/mL
- Vd (Rattus norvegicus [5]): 145 mL
- half-life [6]: 8.46 min

SMILES: Cc1ccc(NC(=O)C(=O)NC2CC(C)(C)NC(C)(C)C2)cc1.Cl
- Activity [7]: 61 µg/mL
- Activity [8]: 17.9 µg/mL
- Activity (Plasma [9]): 46 µg/mL
- Activity (Plasma [10]): 92.4 µg/mL
- Activity [11]: 67.2 µg/mL
- Activity (Plasma [12]): 102 µg/mL
- Activity [13]: 64.2 µg/mL
- Cp (Plasma [14]): 149 ng/mL
- Activity (Plasma [15]): 51.2 µg/mL
- MTD (Rattus norvegicus [16]): 2.5 mg
- Activity [17]: 68 µg/mL
- Activity (Plasma [18]): 105 µg/mL
- Activity [19]: 19.9 µg/mL
- Activity (Plasma [20]): 102.9 µg/mL
- Activity [21]: 74.8 µg/mL
- Activity (Plasma [22]): 113.6 µg/mL
- Activity [23]: 71.5 µg/mL
- Activity (Plasma [24]): 133.7 µg/mL
- concentration at 24 h [25]: 415 ng/mL
- concentration at 4 h [26]: 392 ng/mL
- concentration at 1 h [27]: 1260 ng/mL
- concentration at 2 h [28]: 1090 ng/mL
- concentration at 0.5 h [29]: 1330 ng/mL
- MTD (Rhesus monkey [30]): 35.3 mg
- Activity (Rhesus monkey [31]): Toxic
- Activity (Rhesus monkey [32]): Toxic
- Activity (Rhesus monkey [33]): Toxic
- concentration at 4 h [34]: 1120 ng/mL
- Activity (Plasma [35]): 120 µg/mL
- concentration at 0.75 h [36]: 1510 ng/mL
- concentration at 1 h [37]: 620 ng/mL
- concentration at 0.5 h [38]: 2100 ng/mL
- concentration at 0.25 h [39]: 6010 ng/mL
- Activity (Rattus norvegicus [40]): Non-toxic
